From ChEMBL document CHEMBL3102806, “1,2,4-Triazole/oxime hybrids as new strategy for nitric oxide donors: Synthesis, anti-inflammatory, ulceroginicity and antiproliferative activities” (Eur J Med Chem, 2014) come the findings set out here.

Common to all, as to assay type: functional
One assay concerns NCI-H23. Description: Growth inhibition of human NCI-H23 cells after 48 hrs by sulforhodamine B assay. The conditions noted are these: NCI-H23, 48 h. The essentials: (§1)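 NCI 60-cell-line panel (nine tumour subpanels), five-dose format: 10-fold dilutions from 10^-4 to 10^-8 M, 48 h continuous exposure, SRB protein stain. Percent growth at each level is derived from time-zero, untreated control and treated absorbances. GI50 is the concentration where [(Ti−Tz)/(C−Tz)]×100 = 50. Values outside the tested range are reported as above or below the limit.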

For a further assay, the system named is LOX IMVI. Description: Growth inhibition of human LOXIMVI cells after 48 hrs by sulforhodamine B assay. The essentials:
as §1

The next assay has as its system MCF7. Description: Growth inhibition of human MCF7 cells after 48 hrs by sulforhodamine B assay. The conditions noted are these: MCF7, 48 h. An outline of the steps: as §1
(In SRB staining, fixed cells bind dye roughly in proportion to their protein.)

The next assay has as its system MDA-MB-468. The assay is described as follows: Growth inhibition of human MDA-MB-468 cells after 48 hrs by sulforhodamine B assay. The following applies: MDA-MB-468, 48 h. An outline of the steps:
as §1

[1] abbreviates: read-out: LC50 (the source's name).

As a reminder, the GI50 is the concentration that inhibits growth by half. Read a high GI50 as lower sensitivity of the cells. Usually TGI stands for the concentration giving total growth inhibition. As for `COc1ccc(-c2nnc(SCC(=O)Nc3ccc(/C(C)=N/O)cc3)n2-c2ccccc2)cc1OC`, the GI50 with NCI-H23 was 12.9 µM; with LOX IMVI it was greater than 100 µM; in the assay with MCF7, greater than 100 µM; in the assay with MDA-MB-468 it was 16.4 µM. Besides, the TGI in the assay with NCI-H23, in the assay on LOX IMVI, in the assay with MCF7 and in the assay on MDA-MB-468 was greater than 100 µM each time. The CC50 in the assay with NCI-H23 (setting [1]), in the assay with LOX IMVI (setting [1]), in the assay with MCF7 (setting [1]) and with MDA-MB-468 (setting [1]) was greater than 100 µM throughout.
